Source: PubChem BioAssay
Compounds with a hit are over-represented: about 3.4% of the library has one in this group of screens.
MC4R ag barr – human MC4R agonism via beta-arrestin | actives 0.98% (n = 360,000) | activation, % at 8.9 µM | U2OS MC4R beta-arrestin complementation, luminescence; percent of melanotan II response, DMSO zero | P32245;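 active = activation above a per-plate cutoff, the mean activation of sample wells on that plate plus 3 SD, cut at about 8% in these data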
Target sequence (P32245 whole entry, looked up): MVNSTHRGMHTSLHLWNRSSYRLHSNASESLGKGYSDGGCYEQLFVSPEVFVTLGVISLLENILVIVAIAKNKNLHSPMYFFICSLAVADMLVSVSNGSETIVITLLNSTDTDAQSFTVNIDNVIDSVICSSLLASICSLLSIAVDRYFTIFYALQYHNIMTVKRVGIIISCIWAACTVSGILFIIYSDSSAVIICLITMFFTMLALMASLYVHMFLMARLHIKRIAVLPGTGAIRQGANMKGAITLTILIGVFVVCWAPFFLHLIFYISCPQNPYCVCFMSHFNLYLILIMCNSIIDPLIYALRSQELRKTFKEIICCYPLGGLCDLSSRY
m5-HT2A agonist – agonists of mouse serotonin 5-HT2A receptor (HTR2A); P35363; CHO-K1 mHTR2A beta-arrestin complementation, luminescence; percent of 30 µM serotonin response; activation, % at 7.6 µM; actives 0.66% (n = 360,000); AID 624169;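 active = activation above a run cutoff, the mean activation of all tested compounds plus 3 SD, cut at about 14% in these data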
TMEM16A inh – inhibitors of mouse TMEM16A calcium-activated chloride channel. AID 588511. HEK293 TMEM16A/YFP iodide influx fluorescence, ionomycin. actives 1.2% (n = 310,000). normalized B-score (activity score, 25-100; higher = stronger inhibition) at 10 µM. Q8BHY3;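 active = ratio plate-corrected score three or more library SD toward inhibition, starting fluorescence score within five deviations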;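 note: score derived from kinetic fluorescence span divided by baseline fluorescence per well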
ANO1 activ – activators or potentiators of mouse TMEM16A chloride channel. HEK293 TMEM16A/YFP-H148Q/I152L, iodide quench fluorescence; stronger effect = lower value. B-score at 10 µM. actives 0.3% (n = 340,000). AID 623877;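 active = fluorescence-ratio B-score plate-corrected deviation score at least 3 library SD below zero, with starting fluorescence score within 5 deviations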;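 note: channel opened by trigger with iodide after compound preincubation; score built on the fluorescence ratio of max minus min over baseline; more negative score means more quench and so TMEM16A activation or potentiation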
MC4R antagonist – human MC4R antagonism in cAMP assay | MC4R-expressing cells, MTII-stimulated cAMP, LANCE TR-FRET | inhibition, % at 6.5 µM | P32245 | actives 0.48% (n = 360,000);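 active = inhibition above its plate's cutoff, the mean of tested wells on that plate plus 3 SD, cut at about 29% in these data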
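Test system: U2OS cells stably expressing human melanocortin 4 receptor (MC4R); also added: Melanotan II challenge; compound: 6.5 µM single dose; timing: 30-min compound preincubation, 1-h Melanotan II challenge, 1-h detection, room temperature; signal: Eu-cAMP/anti-cAMP TR-FRET, emission 671 nm; repeats: one well per compound, no replicates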
MIN6 prolif – induces beta-cell replication in MIN6 cells; MIN6 cells proliferation, ATPlite luminescence, 48 h; cells starved in 0.2% serum; 100% = growth in 10% serum; proliferation, % at 10 µM; actives 0.29% (n = 330,000); AID 2380;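 active = compounds whose signal lies at least 3.5 SD above the mean of all wells on their plate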
MC4R barr ag – human MC4R beta-arrestin agonism confirmation. shares compounds with MC4R ag barr. U2OS MC4R beta-arrestin recruitment, luminescence; scaled DMSO 0%, Melanotan II 100%. activation, % at 8.9 µM. actives 31% (n = 2,400);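 active = mean activation across replicates above the hit cutoff set in the earlier primary screen, cut at about 8% in these data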
MOR DOR agonist – activates mu-delta opioid heterodimer, MC4R agonist counter-screen; shares compounds with MC4R ag barr; U2OS PathHunter beta-arrestin, beta-gal luminescence; percent of deltorphin B response, DMSO zero; activation, % at 9.2 µM; actives 5.8% (n = 2,400); AID 602194;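 active = mean activation across replicates exceeds the hit threshold derived in the earlier primary screen, cut at about 18% in these data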
Hits are given with their value; 0 = inactive; - = not tested or not shown.

SMILES | MC4R ag barr | m5-HT2A agonist | TMEM16A inh | ANO1 activ | MC4R antagonist | MIN6 prolif | MC4R barr ag | MOR DOR agonist
O=C(NC1CC1)c1ccccc1 | 0 | 0 | - | - | 0 | - | - | -
Cc1cc(NC(=O)COc2ccc3oc4ccccc4c3c2)no1 | 10 | 0 | 0 | 0 | 0 | 0 | 0 | 0
Cc1ccc(-c2cnc(C(O)c3ccc(Cl)c(Cl)c3)[nH]2)cc1 (centres undefined) | 0 | 0 | - | - | 0 | - | - | -
Cc1cc(C(=O)Nc2sc3c(c2C#N)CCCCC3)cs1 | 14 | 0 | 0 | 0 | 0 | 0 | 0 | 0
CN1C(=S)N(c2ccccc2)C(=O)/C1=C/c1cccs1 | 17 | 0 | 0 | 0 | 0 | 0 | 0 | 0
CCC(C(=O)OCC(=O)C1(O)CCC2C3CCC4=CC(=O)CCC4(C)C3C(O)CC21C)C(C)C (centres undefined) | 0 | 0 | - | 0 | 0 | - | - | -
COc1ccc(NC(=O)/C(C#N)=C/c2ccc[nH]2)c(OC)c1 | 10 | 0 | 0 | 0 | 0 | 0 | 0 | 0
O=C1N/C(=C/c2cccn2-c2ccccc2)C(=O)N1Cc1ccc(F)cc1 | 17 | 0 | 0 | 0 | 0 | 0 | 0 | 0
CC(CC(=O)NCCc1ccc(F)cc1)c1ccccc1 (centres undefined) | 0 | 0 | 0 | 0 | 0 | 0 | - | -
COc1ccc(-c2nc(NC(=O)c3n[nH]c(=O)c4ccccc34)sc2C)cc1 | 14.4 | 0 | 0 | 0 | 0 | 0 | 0 | 0
Cc1ccc(NC(=O)Nc2nc3ccccc3s2)cc1NC(=O)Nc1nc2ccccc2s1 | 10 | 0 | 0 | 0 | 0 | 0 | 10 | 0
CCn1c(SCC(=O)N(C)c2c(N)n(Cc3ccccc3)c(=O)[nH]c2=O)nc2ccccc21 | 0 | 0 | 0 | 0 | 0 | 0 | - | -
NC(=O)c1c(NC(=O)c2ccccc2)sc2c1CCN(Cc1ccccc1)C2 | 12.3 | 0 | 0 | 0 | 0 | 0 | 0 | 0
Cc1nc2c3ccccc3nc(SCC(=O)c3ccc(Cl)cc3)n2n1 | 11 | 0 | 0 | 0 | 0 | 0 | 14 | 0
CSc1ccc(Cl)c(C(=O)OCC(=O)N2CCN(c3ccccc3)CC2)c1 | 0 | 0 | - | 0 | 0 | 0 | - | -
N=c1ncn(C2OC(CO)C(O)C2O)c2nc(Br)[nH]c12 (centres undefined) | 0 | 0 | - | - | 0 | - | - | -
Cc1cccc(C)c1NC(=O)C1C(c2ccccc2)=Nc2ccccc2N1C(=O)c1cnccn1 (centres undefined) | - | 0 | - | - | - | - | - | -
CCn1c(CNC(=O)c2cccc(C)c2)nnc1SCC(=O)N1CCOCC1 | 0 | 0 | 0 | 0 | 0 | 0 | - | -
COc1cccc(/C=C2\SC(=S)N(CCC(=O)NCCc3ccc(O)cc3)C2=O)c1 | 35.2 | 0 | 0 | 0 | 0 | 0 | 0 | 0
CCCCSc1nc(SCC(=O)NCc2ccco2)c2c3c(sc2n1)COC(C)(CC)C3 (centres undefined) | 0 | 0 | 0 | 0 | 0 | 0 | - | -
CCOc1cc(N2CCOCC2)c(OCC)cc1NC(=O)CSc1ccccc1C(=O)O | 0 | 0 | - | 0 | 0 | 0 | - | -
CCN(Cc1ccncc1)Cc1nc(-c2ccc(C(=O)OC)cc2)no1 | 0 | 0 | 0 | 0 | 0 | 0 | - | -
Cc1ccc2nc(-c3ccc(NC(=O)CN4CCN(c5ccccn5)CC4)cc3)sc2c1 | 10.0 | 0 | 0 | 0 | 0 | 0 | 0 | 0
CN(C)CCCNc1nc2cc(-c3ccc(F)cc3)sc2c(=O)n1C | 0 | 0 | - | - | 0 | - | - | -
COc1ccc(C(=O)COC(=O)c2ccc(-n3cnnn3)cc2)c(OC)c1 | 13 | 0 | 0 | 0 | 0 | 0 | 0 | 0
SMILES | MC4R ag barr | m5-HT2A agonist | TMEM16A inh | ANO1 activ | MC4R antagonist | MIN6 prolif | MC4R barr ag | MOR DOR agonist
N#C/C(=C\c1ccc(-c2ccc(F)cc2)o1)C(=O)Nc1nc(-c2cccs2)cs1 | 39 | 0 | 0 | 0 | 0 | 0 | 19 | 0
COc1cccc(-c2sc3ccccc3c2-c2ccc(OCCN(C)C)cc2)c1 | 29 | 0 | - | 0 | 0 | 0 | 56 | 0
C=CCOc1cccc(/C=C/c2nc3ccccc3c(=O)[nH]2)c1 | 24 | 0 | 0 | 0 | 0 | 0 | 0 | 0
CCCn1ncc(CN2CCC(C(=O)Nc3cccc(-c4cccc(F)c4)c3)CC2)c1C | 0 | 0 | 0 | 0 | 0 | 0 | - | -
COc1ccc(OCc2cc(C(=O)N(C)Cc3nccn3C)no2)c2ccccc12 | 0 | 0 | 0 | 0 | 0 | 0 | - | -
CC(NCc1ccc(OCc2ccc(Cl)cc2)cc1)C(O)c1ccccc1 (centres undefined) | 16 | 0 | 0 | 0 | 0 | 0 | 26 | 0
O=C(Cn1c(=O)oc2cc(S(=O)(=O)N3CCCC3)ccc21)N1CCN(c2ccccc2)CC1 | 0 | 0 | 0 | 0 | 0 | 0 | - | -
COc1cccc(C=NNc2nc3ccccc3s2)c1OC | 22 | 0 | - | 0 | 0 | - | 0 | 0
COc1ccc(CCNC/C=C/c2ccccc2)cc1 | 0 | 0 | 0 | 0 | 0 | - | - | -
O=C(NC(c1ccc(Cl)cc1)c1ccccn1)C1CCN(CCOc2ccc(Cl)cc2Cl)CC1 (centres undefined) | 18 | 0 | - | - | 0 | - | 24 | 0
Clc1ccc(Cn2cc(/C=N/n3cnnc3)c3ccccc32)c(Cl)c1 | 16 | 0 | 0 | 0 | 0 | 0 | 11 | 0
CCc1nnc(NC(=O)CSc2ncnc3scc(-c4ccc(C)cc4)c23)s1 | 11 | 0 | 0 | 0 | 0 | 0 | 14 | 0
O=C(CN(Cc1ccccc1)S(=O)(=O)c1cccc(C(F)(F)F)c1)NC1CCCCC1 | 12 | 0 | 0 | 0 | 0 | 0 | 0 | 0
O=C(CSCc1ccccc1)NNc1c(F)c(F)cc(F)c1F | 0 | 0 | 0 | 0 | 0 | 0 | - | -
COc1cccc(/C=N/Nc2nnc3c(n2)[nH]c2ccccc23)c1OC | 11 | 0 | 0 | 0 | 0 | 0 | 0 | 0
COc1cccc(-c2sc3ccccc3c2-c2ccc(OCCN3CCCC3)cc2)c1 | 11 | 0 | - | 0 | 0 | 0 | 46 | 0
Cc1sc2nc(C)n(/N=C/c3ccccc3O)c(=O)c2c1C | 13 | 0 | 0 | 0 | 0 | 0 | 0 | 0
Cc1ccc(SCC(=O)Nc2ccc(C(=O)Nc3ccc(O)cc3)cc2)cc1 | 11 | 0 | 0 | 0 | 0 | 0 | 0 | 0
Cc1ccc(Sc2ccc(NC(=O)CCl)cc2)cc1C | 19 | 0 | 0 | 0 | 0 | 0 | 17 | 0
COc1cccc(C2CC(=O)Nc3c2c(=O)n(C)c(=O)n3C)c1OC (centres undefined) | 0 | 0 | 0 | 0 | 0 | 0 | - | -
